These results are taken from ChEMBL document CHEMBL3862013 (Bioorg Med Chem, 2016).

For data set [1], the system named is Human immunodeficiency virus 1. The experiment in a line: Inhibition of CD4-dependent CXCR4-tropic HIV1 3B cell to cell transmission using Ghost X4/R5 cells as target cells and H9 as effector cells assessed as p24 release incubated for 4 hrs by sandwich ELISA method. Format: functional. Particulars: Human immunodeficiency virus 1, 3B. (ELISA stands for enzyme-linked immunosorbent assay.)

Data set [2] concerns Human immunodeficiency virus 1. The experiment in a line: Antiviral activity against ENV pseudotyped HIV1 subtype C ZM233M.PB6. Format: functional. Particulars: Human immunodeficiency virus 1, subtype C ZM233M.PB6.
Data set [3] deals with Human immunodeficiency virus 1. Kind of data set: Antiviral activity against ENV pseudotyped HIV1 subtype D QD435.100M.ENV.B5. Format: functional. The following applies: Human immunodeficiency virus 1, subtype D QD435.100M.ENV.B5.
A short description of data set [4]: Cytotoxicity against human MT2 cells after 4 days by XTT assay. The following applies: mt2, 96 h. In kind it is toxicity, cell-based. In outline: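 Run in parallel with the antiviral assay. Graded compound added to an equal volume of MT-2 cells (10^5 cells/ml) and incubated 4 days. XTT added, and soluble formazan read at 450 nm after 4 hours.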
(In general: Formazan colour is commonly taken as a measure of viable cells.)

Data set [5] has as its system Human immunodeficiency virus 1. The experiment in a line: Antiviral activity against HIV1 3B assessed as inhibition of multi-cycle viral infection in human MT2 cells by measuring p24 production preincubated for 30 mins followed by addition of cells measured after 4 days by sandwich ELISA. Format: functional, cell-based. In outline:
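Overnight at 37 °C, then supernatant replaced with fresh medium. Day 4 post-infection, supernatants mixed with equal volume 5% Triton X-100 and p24 measured by sandwich ELISA. IC50 derived from percent inhibition of p24 production; mean ± SD.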

Data set [6] relates to Human immunodeficiency virus 1. Kind of data set: Antiviral activity against ENV pseudotyped HIV1 subtype A/D QA790.204I.ENV.C8. The following applies: Human immunodeficiency virus 1, subtype A/D QA790.204I.ENV.C8. Format: functional.
Data set [7] can be described thus: Cytotoxicity against human TZM-bl cells after 3 days by XTT assay. In kind it is toxicity, cell-based. Particulars: 72 h. In outline:
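Graded compound concentrations added to an equal volume of TZM-bl cells (10^5/ml) and incubated 3 days. XTT added, then formazan read at 450 nm after 4 h. CC50 derived from percent cytotoxicity; mean ± SD.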

In data set [8] the test system is Human immunodeficiency virus 1. The experiment in a line: Antiviral activity against ENV pseudotyped HIV1 subtype A/D QA790.204I.ENV.E2. In kind it is functional. The following applies: Human immunodeficiency virus 1, subtype A/D QA790.204I.ENV.E2.
The subject of data set [9] is Human immunodeficiency virus 1. Kind of data set: Antiviral activity against ENV pseudotyped HIV1 subtype A/E AA058. Format: functional. The following applies: Human immunodeficiency virus 1, subtype A/E AA058.
Data set [10] in a line: Inhibition of HIV1 HXB2 Env-mediated cell-cell fusion using MAGI-CCR5 as target cells and HL2/3 as effector cells preincubated with target cells for 1 hr followed by effector cells addition measured after 24 hrs by beta-galactosidase reporter gene assay. Particulars: Human immunodeficiency virus 1, HXB2. For orientation: Reporter assays use an easily measured gene product as a stand-in for the process of interest.

Data set [11] concerns Human immunodeficiency virus 1. Kind of data set: Antiviral activity against ENV pseudotyped HIV1 PRHPA4259 clone 7. In kind it is functional. The following applies: Human immunodeficiency virus 1, PRHPA4259 clone 7.
The test system of data set [12] is Vesicular stomatitis virus. Kind of data set: Antiviral activity against G-glycoprotein expressing VSV. Format: functional.
Data set [13] relates to Human immunodeficiency virus 1. The experiment in a line: Antiviral activity against X4 tropic HIV1 HXB2 assessed as inhibition of single cycle viral infection in human TZM-bl cells preincubated for 30 mins followed by addition of cells measured after 3 days by luciferase reporter gene assay. Format: functional, cell-based.
The subject of data set [14] is Human immunodeficiency virus 1. The experiment in a line: Inhibition of CD4-dependent CCR5-tropic HIV1 ADA cell to cell transmission using Ghost X4/R5 cells as target cells and MOLT4 as effector cells assessed as p24 release incubated for 4 hrs by sandwich ELISA method. In kind it is functional, cell-based. Particulars: Human immunodeficiency virus 1, ADA, MOLT-4, 4 h.

The mark [15] stands for this setting: Human immunodeficiency virus 1, 3B, MT2.
Setting [16] is: Human immunodeficiency virus 1, HXB2, TZM-bl.

Structures are written as SMILES.

On to `Cc1nc([C@H](NC(=O)c2ccc(-c3ccc(Cl)cc3)[nH]2)[C@@H]2CCCCN2)sc1CO`, for which the IC50 in data set [1] stood at 8.8 µM; in data set [2], 1.7 µM; in data set [3], 1.6 µM; in [5] (setting [15]) it was 0.85 µM; in [6], 1.5 µM; in data set [8], 0.71 µM. Also, the IC50 came to 4.4 µM in data set [9], 8.9 µM in [10], 1.4 µM in data set [11] and 7.1 µM in [12]. Moreover, the CC50 in [4] amounted to 24.8 µM; in data set [7] it was 23.6 µM.

As for `Cc1ccc(-c2ccc(C(=O)N[C@H](CN)c3nc(C)c(CO)s3)[nH]2)cc1F`, the figures for the IC50 in data set [13] (setting [16]) and in [5] (setting [15]) were 1.1 µM and 0.65 µM, respectively. Moreover, the cytotoxic concentration (CC50) was 24.3 µM in data set [4] and 26.2 µM in [7].

`Cc1ccc(-c2ccc(C(=O)N[C@H](c3nc(C)c(CCO)s3)[C@@H]3CCCCN3)[nH]2)cc1F`: the IC50 is 10.6 µM in data set [13] (setting [16]) and 6.1 µM in data set [5] (setting [15]). Further, the CC50 came to 29.7 µM in [4] and 28.8 µM in data set [7].

As for `Cc1nc([C@@H](NC(=O)c2ccc(-c3ccc(Cl)c(F)c3)[nH]2)[C@@H]2CCCCN2)sc1CCO`, the IC50 in [13] (setting [16]) was 7.5 µM; in [5] (setting [15]) it was 3.4 µM. Further, the CC50 in data set [4] came out at 16.9 µM; in data set [7] it was 16.1 µM.

In the case of `Cc1nc([C@H](NC(=O)c2ccc(-c3ccc(Cl)c(F)c3)[nH]2)[C@@H]2CCCCN2)sc1CCCO`, the concentration for half-maximal inhibition (IC50) in data set [13] (setting [16]) was found to be 5.1 µM; in data set [5] (setting [15]), 4.5 µM. The CC50 in data set [4] came out at 12.6 µM; in [7] it was 8.2 µM.

With `Cc1ccc(-c2ccc(C(=O)N[C@@H](c3nc(C)c(CO)s3)[C@@H]3CCCCN3)[nH]2)cc1F`, the IC50 in [13] (setting [16]) was determined as 3.8 µM; in data set [5] (setting [15]) it was 1.6 µM. Moreover, the CC50 in data set [4] amounted to 28.2 µM; in data set [7], 19.2 µM.

As to `Cc1nc([C@@H](NC(=O)c2ccc(-c3ccc(Cl)cc3)[nH]2)[C@@H]2CCCCN2)sc1CCO`, the IC50 in data set [13] (setting [16]) was 8.9 µM; in data set [5] (setting [15]), 2 µM. Besides, the CC50 was found to be 26.8 µM in data set [4] and 17.3 µM in data set [7].

As to `Cc1nc([C@@H](NC(=O)c2ccc(-c3ccc(Cl)c(F)c3)[nH]2)[C@H]2CCCCN2)sc1CO`, the IC50 in [13] (setting [16]) was 3 µM; in [5] (setting [15]) it was 1.6 µM. The CC50 in data set [4] worked out at 17.2 µM; in [7], 15.2 µM.

In the case of `Cc1ccc(-c2ccc(C(=O)N[C@@H](c3nc(C)c(CCCO)s3)[C@@H]3CCCCN3)[nH]2)cc1F`, the values for the IC50 in data set [13] (setting [16]) and in [5] (setting [15]) were 7.9 µM and 7.4 µM, respectively. Further, the CC50 in [4] is 20.6 µM; in data set [7], 17 µM.

For the compound `Cc1nc([C@@H](CN)NC(=O)c2ccc(-c3ccc(Cl)c(F)c3)[nH]2)sc1CO`, the values for the CC50 in data set [4] and in data set [7] were 22.7 µM and 26 µM, respectively.

Take `Cc1nc([C@H](NC(=O)c2ccc(-c3ccc(Cl)cc3)[nH]2)[C@@H]2CCCCN2)sc1CCCO`: the IC50 in data set [13] (setting [16]) is 7.6 µM; in [5] (setting [15]), 5.8 µM. The 50% cytotoxic concentration (CC50) in data set [4] was determined as 19 µM; in [7] it was 13.7 µM.

Turning to `Cc1nc([C@@H](CN)NC(=O)c2ccc(-c3ccc(Cl)cc3)[nH]2)sc1CO`, the CC50 in data set [4] was 28.2 µM; in data set [7], 34.1 µM.

For `Cc1nc([C@H](CN)NC(=O)c2ccc(-c3ccc(Cl)cc3)[nH]2)sc1CO`, the CC50 in data set [4] was 25.8 µM; in data set [7], 33.6 µM. The IC50 turned out to be 30 µM in data set [14] and 11.9 µM in data set [10].

As for `Cc1nc([C@H](CN)NC(=O)c2ccc(-c3ccc(Cl)c(F)c3)[nH]2)sc1CO`, the values for the CC50 in [4] and in data set [7] were 30.5 µM and 40.5 µM, respectively. In [10], this compound showed an IC50 of 15.2 µM.

Consider `Cc1ccc(-c2ccc(C(=O)N[C@@H](CN)c3nc(C)c(CO)s3)[nH]2)cc1F`, for which the IC50 turned out to be 1.7 µM in data set [13] (setting [16]) and 0.91 µM in data set [5] (setting [15]). Further, the 50% cytotoxic concentration (CC50) in data set [4] stood at 31.6 µM; in data set [7], 35 µM.

On to `Cc1ccc(-c2ccc(C(=O)N[C@@H](c3nc(C)c(CCO)s3)[C@@H]3CCCCN3)[nH]2)cc1F`, for which the concentration for half-maximal inhibition (IC50) in [13] (setting [16]) came to 6.3 µM; in data set [5] (setting [15]), 3 µM. The CC50 in [4] worked out at 21.2 µM; in [7], 15.3 µM.

As for `Cc1nc([C@H](NC(=O)c2ccc(-c3ccc(Cl)c(F)c3)[nH]2)[C@@H]2CCCCN2)sc1CCO`, the IC50 in data set [13] (setting [16]) worked out at 8 µM; in data set [5] (setting [15]), 2.9 µM. Further, the results for the 50% cytotoxic concentration (CC50) in data set [4] and in [7] were 16.8 µM and 15.1 µM, respectively.

Take `Cc1ccc(-c2ccc(C(=O)N[C@H](c3nc(C)c(CO)s3)[C@@H]3CCCCN3)[nH]2)cc1F`: the IC50 was 2.7 µM in data set [13] (setting [16]) and 3 µM in data set [5] (setting [15]). In addition, the CC50 worked out at 16.1 µM in data set [4] and 18 µM in data set [7].

`Cc1nc([C@H](NC(=O)c2ccc(-c3ccc(Cl)c(F)c3)[nH]2)[C@H]2CCCCN2)sc1CO`: the IC50 was 3.2 µM in data set [13] (setting [16]) and 2.6 µM in data set [5] (setting [15]). The CC50 stood at 26 µM in data set [4] and 17.4 µM in data set [7].

Consider `Cc1nc([C@H](NC(=O)c2ccc(-c3ccc(Cl)cc3)[nH]2)[C@@H]2CCCCN2)sc1CCO`, for which the IC50 in [13] (setting [16]) worked out at 5.7 µM; in [5] (setting [15]), 4.6 µM. Further, the CC50 in data set [4] is 21 µM; in data set [7], 15.4 µM.

For the compound `Cc1nc(C(NC(=O)c2ccc(-c3ccc(Cl)cc3)[nH]2)C2CCCCN2)[nH]c1CO` (stereo in doubt; 35A), the concentration for half-maximal inhibition (IC50) in data set [13] (setting [16]) came out at 14.1 µM; in data set [5] (setting [15]) it was 10.2 µM. Further, the CC50 in [4] (96 h) is 36.6 µM; in data set [7], 30 µM.

For `Cc1nc(C(NC(=O)c2ccc(-c3ccc(Cl)cc3)[nH]2)C2CCCCN2)[nH]c1CO` (stereo in doubt; 35B), the results for the IC50 in [13] (tzm-bl) and in data set [5] (mt2) were 15.8 µM and 18 µM, respectively. In addition, the CC50 worked out at 45.2 µM in [4] (96 h) and 33.8 µM in [7].

For the compound `Cc1nc(C(NC(=O)c2ccc(-c3ccc(Cl)c(F)c3)[nH]2)C2CCCCN2)[nH]c1CO` (stereo in doubt; 36A), the IC50 was determined as 8.8 µM in data set [13] (setting [16]) and 10.6 µM in data set [5] (mt2). In addition, the results for the CC50 in data set [4] (96 h) and in data set [7] were 31.1 µM and 26.7 µM, respectively.

As to `Cc1nc(C(NC(=O)c2ccc(-c3ccc(Cl)c(F)c3)[nH]2)C2CCCCN2)[nH]c1CO` (stereo in doubt; 36B), the IC50 in [13] (tzm-bl) was 16 µM; in [5] (mt2), 22.8 µM. Further, the CC50 in [4] (96 h) came to 36.4 µM; in data set [7], 30.7 µM.

Take `Cc1ccc(-c2ccc(C(=O)NC(c3nc(C)c(CO)[nH]3)C3CCCCN3)[nH]2)cc1F` (stereo in doubt; 37A): the IC50 in data set [13] (setting [16]) amounted to 9.4 µM; in [5] (setting [15]), 12.9 µM. In addition, the CC50 in data set [4] (96 h) came to 28.4 µM; in [7], 33.3 µM.

Turning to `Cc1ccc(-c2ccc(C(=O)NC(c3nc(C)c(CO)[nH]3)C3CCCCN3)[nH]2)cc1F` (stereo in doubt; 37B), the IC50 in data set [13] (tzm-bl) was 16.9 µM; in [5] (mt2) it was 22.3 µM. Also, the CC50 in data set [4] (96 h) came out at 37.1 µM; in data set [7] it was 34.5 µM.

The term IC50 denotes the concentration that gives 50% inhibition. In general, CC50 refers to the concentration that lowers cell viability or growth by half.
